pIC50, pKd, pKi: −log10 of the molar value. The source made the active and inactive calls. The rule behind the calls is not given here.

For experiment [1], the target named is T1, Translocator protein (Rattus norvegicus, UniProt P16257). The experiment in a line: Irreversible binding affinity to TSPO in rat kidney mitochondrial membrane. The class given is cell membranes. Summed up:
(§1)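 Rat kidney membranes preincubated with ligand (1 nM to 1 μM) for 0, 10, 30, 60, 90 or 180 min in binding buffer. Stopped with ice-cold 50 mM Tris/HCl pH 7.4, centrifuged 13000g 15 min at 4 °C, pellets washed twice. Residual [3H]Ro 5-4864 binding then measured at 65 μg protein/tube. ln B/B0 plotted against time. Kd and K2 taken from a 1/Kobs vs 1/[D] plot. Duplicates, three experiments.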

Experiment [2] addresses Translocator protein (Rattus norvegicus) (UniProt P16257). Nature of the experiment: Displacement of [3H]Ro5-4864 from TSPO in rat kidney mitochondrial membrane at 1 to 1000 nM. The format is cell membranes. The following applies: TDE = time-dependent effect. The procedure, abridged: as §1
(In general: In a radioligand displacement assay an active substance lowers the binding of a labelled ligand.)

The target is the same in experiment [3]. The experiment in a line: Displacement of [3H]Ro5-4864 from TSPO in rat kidney mitochondrial membrane after 180 mins. The class given is cell membranes. Summed up: as §1
Experiment [4] has as its target T1, Translocator protein. The experiment in a line: Displacement of [3H]Ro5-4864 from TSPO in rat kidney mitochondrial membrane. The format is cell membranes. The procedure, abridged: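 IC50 and Ki taken from displacement curves. Bound radioactivity expressed as percent of specific binding. Triplicate determinations pooled from three independent experiments.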

Experiment [5] has as its target Translocator protein (Homo sapiens) (UniProt P30536). The experiment in a line: Irreversible binding affinity to TSPO in human U87MG cells at 100 to 500 nM after 90 mins in presence of 10 uM Ro5-4864. The format is cell-based. The following applies: U-87MG ATCC. Summed up: (§2)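 U87MG cells grown in RPMI 1640 with 10% FBS, seeded at 4 × 10^4 cells/well for 24 h. Some wells pretreated with 10 μM Ro 5-4864, then given probe (100, 250, 500 nM) for 20 or 90 min at 37 °C, 5% CO2. Four washes in medium with cysteine, then PBS. Fluorescence read at Ex 485/Em 535 nm. Mean ± SEM, at least three experiments in duplicate.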

The target is the same in experiment [6]. The experiment in a line: Irreversible binding affinity to TSPO in human U87MG cells at 100 to 500 nM after 20 mins in presence of 10 uM Ro5-4864. The conditions noted are these: U-87MG ATCC. The format is cell-based. Summed up: as §2

T1 sequence (P16257 whole entry, looked up): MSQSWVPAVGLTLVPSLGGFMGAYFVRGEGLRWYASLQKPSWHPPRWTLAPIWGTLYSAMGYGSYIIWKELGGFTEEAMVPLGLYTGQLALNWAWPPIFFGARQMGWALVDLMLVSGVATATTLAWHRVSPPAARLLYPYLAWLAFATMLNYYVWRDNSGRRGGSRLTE
Sequence of Translocator protein (Rattus norvegicus) (P16257 whole entry, looked up): as above
Sequence of Translocator protein (Homo sapiens) (P30536 whole entry): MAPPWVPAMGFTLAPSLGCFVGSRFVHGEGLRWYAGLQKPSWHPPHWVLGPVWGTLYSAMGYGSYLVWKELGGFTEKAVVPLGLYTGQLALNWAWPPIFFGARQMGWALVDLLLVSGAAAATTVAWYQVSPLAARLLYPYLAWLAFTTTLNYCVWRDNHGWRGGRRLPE

On to `CCCN(CCC)C(=O)C(=O)c1c(-c2ccccc2)[nH]c2ccc(N=C=S)cc12`, for which the pKd (as a rule, the Kd on a negative log10 scale, so that one unit is a factor of ten) on Translocator protein [1] was 8.50. For the same molecule, in experiment [2], the Activity entry is “tde”. In addition, in experiment [3], the Activity result was “Dose-dependent effect”. Also, at Translocator protein [4], the pIC50 – broadly, −log10 of the IC50, conventionally taken in molar units – is 7.34 and the pKi – broadly, the Ki on a negative log10 scale, so that one unit is a factor of ten – was 7.42.
For the molecule `O=C(NCCCCCCNc1ccc([N+](=O)[O-])c2nonc12)C(=O)c1c(-c2ccccc2)[nH]c2ccc(N=C=S)cc12`, the result in experiment [5] was Active. Also, the pKd on Translocator protein [1] is 8.08. Besides, the Activity entry in experiment [2] was “tde”; in experiment [3], “Dose-dependent effect”. Also, the result in experiment [6] was inactive. On Translocator protein [4], this molecule gave a pIC50 of 7.37. At Translocator protein [4], this molecule gave a pKi of 7.42.
As to `CCCCCCN(CCCCCC)C(=O)C(=O)c1c(-c2ccccc2)[nH]c2ccc(N=C=S)cc12`, at Translocator protein [1], the pKd was 8.29. Moreover, the Activity entry in experiment [2] is “tde”. Also, the Activity result in experiment [3] was “Dose-dependent effect”. At Translocator protein [4], the pIC50 was 7.22 and the pKi is 7.31.

Source of the values: ChEMBL document CHEMBL1157813, “Novel irreversible fluorescent probes targeting the 18 kDa translocator protein: synthesis and biological characterization” (J Med Chem, 2010).
